Assay results from ChEMBL document CHEMBL4177760, “Ligand-Phospholipid Conjugation: A Versatile Strategy for Developing Long-Acting Ligands That Bind to Membrane Proteins by Restricting the Subcellular Localization of the Ligand” (J Med Chem, 2018).
Calls of active or inactive are those of the source. No cut-off for these calls is given here.

How the values were obtained:
[1] = target: Muscarinic acetylcholine receptor; test: Displacement of [3H]NMS from muscarinic receptor in Sprague-Dawley rat brain homogenates after 60 mins by liquid scintillation counting method
How it was run: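 Competition binding against [3H]N-methyl scopolamine in rat brain homogenates carrying muscarinic receptors; read-out as log IC50; data from at least four experiments.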

[2] = target: T1, Muscarinic acetylcholine receptor (Rattus norvegicus) (UniProt P08482+P08483+P08485+P08911+P10980); test: Displacement of [3H]NMS from muscarinic receptor in Sprague-Dawley rat brain homogenates assessed as remaining protein bound radioligand levels at 300 pM to 1 uM after 60 mins by liquid scintillation counting method relative to control
How it was run: (§1)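 Rat brain homogenates incubated with test ligand at 25 °C. [3H]N-methyl scopolamine binding to muscarinic receptors measured before and after wash-out with ice-cold buffer and expressed as binding remaining. Based on at least four experiments.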

[3] = target: T1, Muscarinic acetylcholine receptor (Rattus norvegicus); test: Displacement of [3H]NMS from muscarinic receptor in Sprague-Dawley rat brain homogenates assessed as remaining protein bound radioligand levels at 300 pM to 1 uM preincubated for 60 mins followed by single washout treatment by liquid scintillation counting method relative to control; how it was run: as §1
[4] = target: T2, Muscarinic acetylcholine receptor M4 (Rattus norvegicus, UniProt P08485); test: Displacement of [3H]NMS from muscarinic receptor M4 in Sprague-Dawley rat brain homogenates after 60 mins by liquid scintillation counting method
T2 sequence (P08485 whole entry): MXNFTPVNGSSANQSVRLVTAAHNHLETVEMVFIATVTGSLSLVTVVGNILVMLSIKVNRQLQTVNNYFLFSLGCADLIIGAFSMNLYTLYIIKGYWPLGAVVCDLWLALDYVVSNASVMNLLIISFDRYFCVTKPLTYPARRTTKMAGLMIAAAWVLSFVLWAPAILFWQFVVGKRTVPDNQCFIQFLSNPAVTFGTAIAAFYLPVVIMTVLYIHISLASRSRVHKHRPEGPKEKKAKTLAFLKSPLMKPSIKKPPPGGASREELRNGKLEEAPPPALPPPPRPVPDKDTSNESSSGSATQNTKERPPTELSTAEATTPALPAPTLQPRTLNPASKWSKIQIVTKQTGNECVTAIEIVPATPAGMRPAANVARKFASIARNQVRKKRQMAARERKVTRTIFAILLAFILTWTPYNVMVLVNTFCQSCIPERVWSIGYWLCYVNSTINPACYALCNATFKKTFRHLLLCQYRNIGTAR

[5] = target: T3, Muscarinic acetylcholine receptor M1 (Rattus norvegicus, UniProt P08482); test: Displacement of [3H]NMS from muscarinic receptor M1 in Sprague-Dawley rat brain homogenates after 60 mins by liquid scintillation counting method
T3 sequence (P08482 whole entry): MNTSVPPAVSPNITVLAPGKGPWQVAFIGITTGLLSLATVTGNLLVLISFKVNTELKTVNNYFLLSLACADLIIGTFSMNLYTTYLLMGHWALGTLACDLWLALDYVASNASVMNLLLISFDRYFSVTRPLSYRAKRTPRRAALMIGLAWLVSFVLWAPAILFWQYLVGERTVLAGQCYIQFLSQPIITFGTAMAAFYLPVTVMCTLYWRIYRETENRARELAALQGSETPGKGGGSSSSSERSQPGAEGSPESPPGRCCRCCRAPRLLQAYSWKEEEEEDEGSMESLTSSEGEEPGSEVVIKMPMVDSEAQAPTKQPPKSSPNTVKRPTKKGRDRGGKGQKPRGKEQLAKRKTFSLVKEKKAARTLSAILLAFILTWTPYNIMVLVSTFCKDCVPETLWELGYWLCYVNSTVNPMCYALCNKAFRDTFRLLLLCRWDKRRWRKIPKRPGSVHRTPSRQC

[6] = target: T4, Muscarinic acetylcholine receptor M5 (Rattus norvegicus, UniProt P08911); test: Displacement of [3H]NMS from muscarinic receptor M5 in Sprague-Dawley rat brain homogenates after 60 mins by liquid scintillation counting method
T4 sequence (P08911 whole entry): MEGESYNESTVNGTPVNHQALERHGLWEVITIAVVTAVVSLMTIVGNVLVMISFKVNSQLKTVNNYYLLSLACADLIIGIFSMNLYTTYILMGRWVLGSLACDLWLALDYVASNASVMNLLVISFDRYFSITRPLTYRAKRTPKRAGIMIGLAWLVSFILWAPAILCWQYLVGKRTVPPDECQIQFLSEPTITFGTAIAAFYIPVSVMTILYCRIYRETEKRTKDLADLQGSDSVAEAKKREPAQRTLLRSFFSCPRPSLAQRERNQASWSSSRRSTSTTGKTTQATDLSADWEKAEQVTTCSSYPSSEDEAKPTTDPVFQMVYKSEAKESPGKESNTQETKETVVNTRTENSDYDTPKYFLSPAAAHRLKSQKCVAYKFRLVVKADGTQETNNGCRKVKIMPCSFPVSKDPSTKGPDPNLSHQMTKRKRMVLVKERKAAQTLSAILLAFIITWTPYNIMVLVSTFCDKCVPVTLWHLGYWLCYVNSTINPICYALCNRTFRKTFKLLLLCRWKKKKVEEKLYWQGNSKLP

[7] = target: T1, Muscarinic acetylcholine receptor (Rattus norvegicus); test: Displacement of [3H]NMS from muscarinic receptor in Sprague-Dawley rat brain homogenates assessed as remaining protein bound radioligand levels at 300 pM to 1 uM preincubated for 60 mins followed by double washout treatment by liquid scintillation counting method relative to control; how it was run: as §1
Rattus norvegicus [8] = test: In vivo displacement of [3H]NMS from muscarinic receptor in rat bladder assessed as increase in [3H]NMS Kdapp at 10 uM administered via intravesical instillation measured after 30 mins; assay type: functional, organism-based
How it was run: (§2)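 Rats received the compound by intravesical instillation. Bladders were dissected 30 min or 24 h afterwards and [3H]N-methyl scopolamine binding to bladder muscarinic receptors was measured directly. The apparent Kd (Kdapp) of the radioligand was calculated and compared against control animals.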

Rattus norvegicus [9] = test: In vivo displacement of [3H]NMS from muscarinic receptor in rat bladder assessed as increase in [3H]NMS Kdapp at 10 uM administered via intravesical instillation measured after 24 hrs; assay type: functional, organism-based; how it was run: as §2
[10] = target: T5, Muscarinic acetylcholine receptor M2 (Rattus norvegicus, UniProt P10980); test: Displacement of [3H]NMS from muscarinic receptor M2 in Sprague-Dawley rat brain homogenates after 60 mins by liquid scintillation counting method
T5 sequence (P10980 whole entry): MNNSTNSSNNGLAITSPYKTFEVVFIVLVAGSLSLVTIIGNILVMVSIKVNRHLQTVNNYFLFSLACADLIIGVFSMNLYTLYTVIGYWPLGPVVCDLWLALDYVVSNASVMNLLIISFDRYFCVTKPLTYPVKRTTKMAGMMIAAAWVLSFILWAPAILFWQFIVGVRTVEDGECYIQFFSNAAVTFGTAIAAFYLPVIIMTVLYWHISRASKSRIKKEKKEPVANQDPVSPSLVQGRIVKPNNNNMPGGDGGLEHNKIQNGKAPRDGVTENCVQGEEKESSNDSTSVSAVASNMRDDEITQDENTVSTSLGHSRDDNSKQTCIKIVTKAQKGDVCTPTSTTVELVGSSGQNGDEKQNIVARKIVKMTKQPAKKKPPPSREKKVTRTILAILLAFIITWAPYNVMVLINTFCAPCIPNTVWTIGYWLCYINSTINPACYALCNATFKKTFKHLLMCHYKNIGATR

[11] = target: Muscarinic acetylcholine receptor M3 (Rattus norvegicus, UniProt P08483); test: Displacement of [3H]NMS from muscarinic receptor M3 in Sprague-Dawley rat brain homogenates after 60 mins by liquid scintillation counting method
Sequence of Muscarinic acetylcholine receptor M3 (P08483 whole entry): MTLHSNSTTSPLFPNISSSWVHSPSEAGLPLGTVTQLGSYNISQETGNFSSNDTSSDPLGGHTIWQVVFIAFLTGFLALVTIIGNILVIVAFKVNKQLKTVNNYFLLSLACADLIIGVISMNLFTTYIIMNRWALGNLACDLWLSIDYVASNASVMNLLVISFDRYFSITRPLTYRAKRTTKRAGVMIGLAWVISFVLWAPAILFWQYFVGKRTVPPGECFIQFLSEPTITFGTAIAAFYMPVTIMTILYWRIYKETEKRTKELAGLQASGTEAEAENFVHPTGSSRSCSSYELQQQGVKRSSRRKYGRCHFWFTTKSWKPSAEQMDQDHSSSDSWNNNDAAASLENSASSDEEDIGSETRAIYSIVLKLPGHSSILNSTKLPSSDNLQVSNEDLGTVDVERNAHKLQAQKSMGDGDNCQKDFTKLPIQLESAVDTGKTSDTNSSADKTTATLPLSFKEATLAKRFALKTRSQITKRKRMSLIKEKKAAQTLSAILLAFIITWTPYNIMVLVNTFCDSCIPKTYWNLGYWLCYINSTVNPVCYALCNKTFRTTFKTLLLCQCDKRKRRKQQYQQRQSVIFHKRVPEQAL

SMILES | pIC50 [1] | Activity [2] | Activity [3] | Activity [7] | Ki [10] | Ki [11] | Ki [4] | Ki [5] | Ki [6] | inhibition (Rattus norvegicus [8]) | inhibition (Rattus norvegicus [9])
Cc1ccc(O)c([C@H](CCN(C(C)C)C(C)C)c2ccccc2)c1 [TOLTERODINE] | – | 9% | 36.2% | 93.2% | – | – | 3.1 nM | 1.4 nM | 2.2 nM | Active | inactive
CCCCCCCCCCCCCCCCCC(=O)OC[C@H](COP(=O)(O)OCCOCCOCCOCCNC(=O)CCCCCC(=O)NCCc1ccc(O)c([C@H](CCN(C(C)C)C(C)C)c2ccccc2)c1)OC(=O)CCCCCCCCCCCCCCCCC | 7.74 | 32.3% | 15.5% | – | – | – | – | – | – | – | –
CCCCCCCCCCCCCCCCCC(=O)OC[C@H](COP(=O)(O)OCCOCCNC(=O)CCCCCC(=O)NCCc1ccc(O)c([C@H](CCN(C(C)C)C(C)C)c2ccccc2)c1)OC(=O)CCCCCCCCCCCCCCCCC | 6.91 | 66.4% | 59.2% | – | – | – | – | – | – | – | –
CC(C)N(CC[C@H](c1ccccc1)c1cc(CCNC(=O)CCCCCC(=O)NCCOCCOCCOCCOCCOCCOCCOCCOCCOCCO)ccc1O)C(C)C.Cl | 7.88 | 7.1% | 34.9% | 63.5% | – | – | – | – | – | – | –
CC(C)N(CC[C@H](c1ccccc1)c1cc(CCNC(=O)CCCCCNC(=O)COc2ccc(/C=C/C3=[N+]4C(=Cc5ccc(-c6cccs6)n5[B-]4(F)F)C=C3)cc2)ccc1O)C(C)C | – | – | – | – | 9 nM | 10.3 nM | 6.3 nM | 4.6 nM | 17.5 nM | – | –

Now from value to molecule, other results behind:

pIC50 [1] | Activity [2] | Activity [3] | Activity [7] | Ki [10] | Ki [11] | SMILES | Ki [4] | Ki [5] | Ki [6] | inhibition (Rattus norvegicus [8]) | inhibition (Rattus norvegicus [9])
8.15 | 4.7% | 2.1% | – | – | – | CCCCCCCCCCCCCCCCCC(=O)OC[C@H](COP(=O)(O)OCCOCCOCCOCCOCCOCCOCCOCCNC(=O)CCCCCC(=O)NCCc1ccc(O)c([C@H](CCN(C(C)C)C(C)C)c2ccccc2)c1)OC(=O)CCCCCCCCCCCCCCCCC | – | – | – | – | –
7.86 | 14.5% | 5.1% | – | – | – | CCCCCCCCCCCCCCCCCC(=O)OC[C@H](COP(=O)(O)OCCOCCOCCOCCOCCOCCNC(=O)CCCCCC(=O)NCCc1ccc(O)c([C@H](CCN(C(C)C)C(C)C)c2ccccc2)c1)OC(=O)CCCCCCCCCCCCCCCCC | – | – | – | – | –
8.49 | 11.2% | 1.9% | – | – | – | CCCCCCCCCCCCCCCCCC(=O)OC[C@H](COP(=O)(O)OCCOCCOCCOCCOCCOCCOCCOCCOCCOCCOCCOCCNC(=O)CCCCCC(=O)NCCc1ccc(O)c([C@H](CCN(C(C)C)C(C)C)c2ccccc2)c1)OC(=O)CCCCCCCCCCCCCCCCC | – | – | – | – | –
8.53 | 6% | 1.7% | 2.1% | – | – | CCCCCCCCCCCCCCCCCC(=O)OC[C@H](COP(=O)(O)OCCOCCOCCOCCOCCOCCOCCOCCOCCOCCNC(=O)CCCCCC(=O)NCCc1ccc(O)c([C@H](CCN(C(C)C)C(C)C)c2ccccc2)c1)OC(=O)CCCCCCCCCCCCCCCCC | – | – | – | Active | Active
